One block for each molecule: values may come before it. Activity calls are given as the source filed them. The calls are words filed in the database; no cut-off is given here.
Experiments:
[1] = test system: PC-3; experiment: Antiproliferative activity against human PC3 cells at 4 uM after 48 hrs by MTT assay; assay type: functional
Procedure, shortened: (§1)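 Epithelial cancer lines came from ATCC and were seeded the day before in complete medium: PC-3, SkOV3 and A549 at 3,000/well; MiaPaCa-2 and BxPC-3 at 4,000; T-47D and MDA-MB-468 at 5,000. Medium was switched to 0.5% FBS just before exposure to 4 μM. Read-out was MTT (4 h, 37 °C), SDS/HCl solubilisation, A595 minus cell-free blank. Growth inhibition was taken versus DMSO (≤0.1% v/v) controls, ≥2 experiments in triplicate.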

[2] = test system: SK-OV-3; experiment: Antiproliferative activity against human SKOV3 cells at 4 uM after 48 hrs by MTT assay; assay type: functional; procedure, shortened: as §1
[3] = test system: A549; experiment: Antiproliferative activity against human A549 cells at 4 uM after 72 hrs by MTT assay; assay type: functional; procedure, shortened: as §1
[4] = test system: MIA PaCa-2; experiment: Antiproliferative activity against human MIAPaCa2 cells at 4 uM after 48 hrs by MTT assay; assay type: functional; procedure, shortened: as §1
[5] = test system: BXPC-3; experiment: Antiproliferative activity against human BxPC3 cells at 4 uM after 48 hrs by MTT assay; assay type: functional; procedure, shortened: as §1
[6] = test system: T47D; experiment: Antiproliferative activity against human T47D cells at 4 uM after 48 hrs by MTT assay; assay type: functional; procedure, shortened: as §1
[7] = test system: MDA-MB-468; experiment: Antiproliferative activity against human MDA-MB-468 cells at 4 uM after 48 hrs by MTT assay; assay type: functional; procedure, shortened: as §1
[8] = test system: Jurkat; experiment: Induction of apoptosis in human Jurkat T cells assessed as induction of DEVDase activity at 1 uM after 4 hrs by fluorescence assay; assay type: functional, cell-based
Procedure, shortened: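 Jurkat cells (40,000/well, 10^6 cells/mL, RPMI with 0.5% FBS) were treated for 4 h; controls got 0.1% DMSO. Lysis was in CE buffer (PIPES pH 7, NP-40, cytochalasin B, protease inhibitors) for 30 min at 4 °C. Lysates were mixed with 2x caspase buffer (HEPES pH 7.4, CHAPS, sucrose) holding 100 μM Ac-DEVD-AFC and incubated at 37 °C for 30 min. AFC was read every 2 min, ex 390/em 510 nm.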

[9] = target: T1, Retinoic acid receptor alpha (Homo sapiens) (UniProt P10276); experiment: Displacement of [3H]9cRA from RARalpha
T1 sequence (whole entry): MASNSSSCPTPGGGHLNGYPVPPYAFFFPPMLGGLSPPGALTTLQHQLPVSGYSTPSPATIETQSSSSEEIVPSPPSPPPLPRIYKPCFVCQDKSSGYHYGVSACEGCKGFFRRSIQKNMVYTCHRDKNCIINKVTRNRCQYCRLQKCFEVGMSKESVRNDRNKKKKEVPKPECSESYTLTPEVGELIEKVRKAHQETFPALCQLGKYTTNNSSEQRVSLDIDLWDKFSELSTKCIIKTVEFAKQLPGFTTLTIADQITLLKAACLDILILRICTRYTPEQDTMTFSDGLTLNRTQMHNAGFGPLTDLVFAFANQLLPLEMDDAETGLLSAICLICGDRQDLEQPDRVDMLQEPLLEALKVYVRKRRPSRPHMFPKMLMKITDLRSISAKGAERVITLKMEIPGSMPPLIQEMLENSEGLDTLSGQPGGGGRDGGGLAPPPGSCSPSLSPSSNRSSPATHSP

[10] = target: T2, Retinoic acid receptor beta (Homo sapiens) (UniProt P10826); experiment: Displacement of [3H]9cRA from RARbeta
T2 sequence (whole entry): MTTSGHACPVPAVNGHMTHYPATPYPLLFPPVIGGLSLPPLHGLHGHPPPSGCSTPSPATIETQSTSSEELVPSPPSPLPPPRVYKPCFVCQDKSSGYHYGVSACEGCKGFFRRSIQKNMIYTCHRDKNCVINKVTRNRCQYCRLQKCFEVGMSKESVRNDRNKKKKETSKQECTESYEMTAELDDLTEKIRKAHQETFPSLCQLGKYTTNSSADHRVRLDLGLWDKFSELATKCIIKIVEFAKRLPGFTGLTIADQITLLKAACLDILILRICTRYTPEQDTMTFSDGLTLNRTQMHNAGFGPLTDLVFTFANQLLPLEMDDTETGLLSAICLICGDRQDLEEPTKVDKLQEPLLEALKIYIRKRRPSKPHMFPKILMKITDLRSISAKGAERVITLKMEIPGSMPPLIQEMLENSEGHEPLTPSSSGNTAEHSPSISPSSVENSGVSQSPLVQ

[11] = target: T3, Retinoic acid receptor gamma (Homo sapiens) (UniProt P13631); experiment: Displacement of [3H]9cRA from RARgamma
T3 sequence (whole entry): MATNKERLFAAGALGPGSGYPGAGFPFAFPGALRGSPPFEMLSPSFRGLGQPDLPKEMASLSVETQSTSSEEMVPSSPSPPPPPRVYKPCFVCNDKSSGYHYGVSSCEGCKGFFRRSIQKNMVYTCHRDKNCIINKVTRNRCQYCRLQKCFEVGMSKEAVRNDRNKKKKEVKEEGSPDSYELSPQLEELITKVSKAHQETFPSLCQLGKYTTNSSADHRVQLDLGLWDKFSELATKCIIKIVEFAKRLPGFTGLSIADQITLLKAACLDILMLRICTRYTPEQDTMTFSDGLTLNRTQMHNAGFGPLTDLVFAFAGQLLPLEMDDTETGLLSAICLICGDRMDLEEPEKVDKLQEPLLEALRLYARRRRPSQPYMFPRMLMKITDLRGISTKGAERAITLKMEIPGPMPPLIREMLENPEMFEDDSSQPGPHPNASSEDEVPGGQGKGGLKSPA

[12] = target: T4, Retinoic acid receptor RXR-alpha (Homo sapiens) (UniProt P19793); experiment: Displacement of [3H]9cRA from RXRalpha
T4 sequence (whole entry): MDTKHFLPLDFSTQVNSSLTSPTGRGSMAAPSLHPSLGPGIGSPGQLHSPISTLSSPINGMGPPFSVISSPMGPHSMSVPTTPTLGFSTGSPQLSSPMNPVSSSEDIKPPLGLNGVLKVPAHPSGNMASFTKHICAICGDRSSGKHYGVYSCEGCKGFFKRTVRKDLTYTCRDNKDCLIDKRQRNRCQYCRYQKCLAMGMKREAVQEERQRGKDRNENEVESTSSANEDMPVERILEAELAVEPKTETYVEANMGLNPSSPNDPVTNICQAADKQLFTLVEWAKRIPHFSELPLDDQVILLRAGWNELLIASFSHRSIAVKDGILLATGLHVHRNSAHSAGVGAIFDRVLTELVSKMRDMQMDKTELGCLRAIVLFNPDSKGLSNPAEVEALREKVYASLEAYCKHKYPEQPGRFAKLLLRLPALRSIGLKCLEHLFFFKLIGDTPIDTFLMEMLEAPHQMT

[13] = target: T2, Retinoic acid receptor beta (Homo sapiens); experiment: Inhibition of transactivation activity of Gal4-LBD fused human RARbeta (169 to 448) transfected in atRA-stimulated african green monkey CV1 cells after 6 hrs by Dual-light chemiluminescent assay; assay type: cell-based; details: CV-1
Procedure, shortened: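 Gal4 DBD (1–147) was fused to hRARα (156–462) or hRARβ (169–448) LBD. CV-1 cells (20,000/well) were co-transfected with 10 ng Gal4-LBD, 100 ng UAS-luciferase and 25 ng β-gal vector. After 16 h the medium was replaced with medium containing 5% charcoal-treated FBS. Cells got atRA plus test compound at 10-, 40- or 200-fold excess (0.2, 0.8, 4 μM) for 6 h. Luciferase and β-galactosidase were read by chemiluminescence.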

[14] = target: T3, Retinoic acid receptor gamma (Homo sapiens); experiment: Inhibition of transactivation activity of Gal4-LBD fused human RARgamma (178 to 454) transfected in atRA-stimulated african green monkey CV1 cells after 20 hrs by Dual-light chemiluminescent assay; details: CV-1
[15] = target: T5, Retinoic acid receptor RXR-alpha (Mus musculus) (UniProt P28700); experiment: Inhibition of Gal4-LBD fused mouse RXRalpha transactivation in african green monkey CV1 cells at 1 uM after 6 hrs by Dual-light chemiluminescent assay; assay type: cell-based; details: CV-1
T5 sequence (whole entry): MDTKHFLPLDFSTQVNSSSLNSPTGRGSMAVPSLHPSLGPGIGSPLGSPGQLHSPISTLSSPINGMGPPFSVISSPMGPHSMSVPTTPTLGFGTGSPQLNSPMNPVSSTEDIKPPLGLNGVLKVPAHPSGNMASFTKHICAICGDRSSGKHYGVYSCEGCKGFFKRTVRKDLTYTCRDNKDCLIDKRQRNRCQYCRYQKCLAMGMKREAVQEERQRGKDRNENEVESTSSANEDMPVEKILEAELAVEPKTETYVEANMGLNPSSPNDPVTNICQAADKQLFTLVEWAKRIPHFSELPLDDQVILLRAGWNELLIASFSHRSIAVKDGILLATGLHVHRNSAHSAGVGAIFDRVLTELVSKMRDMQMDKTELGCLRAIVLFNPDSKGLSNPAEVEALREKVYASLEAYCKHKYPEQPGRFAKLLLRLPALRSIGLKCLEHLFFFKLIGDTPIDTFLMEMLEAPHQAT
Procedure, shortened: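 CV-1 cells (20,000/well) co-transfected with 10 ng Gal4 DBD (residues 1–147)–mRXRα LBD (residues 218–467) vector, 100 ng UAS-luciferase reporter and 25 ng β-galactosidase vector (pCH110). After 16 h, switched to medium with 5% charcoal-treated FBS and treated for 6 h. Cells washed, lysed, and luciferase and β-galactosidase activities read by chemiluminescence.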

- Activity [9]: 31%
- Activity [10]: 17%
- Activity [11]: 83%
- Activity [12]: 16%
SMILES: O=C(O)/C=C/c1ccc(-c2ccc(O)c(C34CC5CC(CC(C5)C3)C4)c2)c(Cl)c1
- Activity [1]: Active
- Activity [2]: Active
- Activity [3]: Active
- Activity [4]: Active
- Activity [5]: Active
- Activity [6]: Active
- Activity [7]: Active
- Activity [8]: Active

- Activity [13]: Active
- Activity [14]: Active
SMILES: CC1(C)CC=C(C#Cc2ccccc2)c2cc(/C=C/c3ccc(C(=O)O)cc3)ccc21

SMILES: CCCCCOc1cc2c(cc1-c1cc(/C=C/C(=O)O)ccc1O)C(C)(C)CCC2(C)C
- Activity [15]: Active

— ChEMBL document CHEMBL1158389, “Highly twisted adamantyl arotinoids: synthesis, antiproliferative effects and RXR transactivation profiles” (Eur J Med Chem, 2009)
